A selection: hits, their analogues and other compounds. The true share with any hit is near 2.6%.
HCV core dimer: blocks dimerization of HCV core protein; AID 1899; actives 0.33% (n = 300,000); TR-FRET GST/Flag-core106 dimerization, 1536-well; inhibition, % at 5 µM;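 active = inhibition above the mean of all tested compounds plus 3 SD, set per screening campaign, cut at about 45% in these data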
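assay system = GST-tagged and Flag-tagged HCV core protein residues 1-106 | controls = unlabelled core106 and no-GST-core106 wells | incubation = compound-protein-antibody incubation 4 h at 22.5 °C | probe or stimulus = Eu donor and XL665 acceptor anti-tag antibodies | read-out = % inhibition based on acceptor/donor emission ratio | signal = TR-FRET 671 and 617 nm emission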
NadD block: inhibitors of Staphylococcus aureus NadD | actives 0.78% (n = 360,000) | inhibition, % at 20 µM | purified NadD enzyme, colorimetric absorbance read-out; in the data active = inhibition above about 26%
ABHD5-PLIN5 inh: inhibitors of human ABHD5-perilipin-5 interaction. Split G. princeps luciferase complementation, luminescence, 4 h. actives 0.78% (n = 360,000). inhibition, % at 4 µM. AID 602281. Q00G26+Q8WTS1;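 active = inhibition above the mean inhibition across every tested compound plus 3 SD, cut at about 22% in these data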;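 also: 0% = DMSO only wells and the 100% control is not disclosed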
Target sequence (Q00G26 whole entry, looked up): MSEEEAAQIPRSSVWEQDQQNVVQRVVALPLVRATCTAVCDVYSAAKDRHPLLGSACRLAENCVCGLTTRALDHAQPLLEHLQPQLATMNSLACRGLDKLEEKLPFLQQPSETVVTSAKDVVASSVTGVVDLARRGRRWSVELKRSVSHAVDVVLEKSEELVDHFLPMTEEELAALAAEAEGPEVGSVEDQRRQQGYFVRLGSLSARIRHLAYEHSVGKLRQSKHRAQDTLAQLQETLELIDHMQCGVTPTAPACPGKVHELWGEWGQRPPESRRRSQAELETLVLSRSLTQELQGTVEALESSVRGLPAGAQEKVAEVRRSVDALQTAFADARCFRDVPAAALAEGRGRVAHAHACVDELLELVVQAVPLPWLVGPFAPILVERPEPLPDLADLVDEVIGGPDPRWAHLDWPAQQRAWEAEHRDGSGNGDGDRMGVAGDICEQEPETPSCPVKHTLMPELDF
Target sequence (Q8WTS1 whole entry, looked up): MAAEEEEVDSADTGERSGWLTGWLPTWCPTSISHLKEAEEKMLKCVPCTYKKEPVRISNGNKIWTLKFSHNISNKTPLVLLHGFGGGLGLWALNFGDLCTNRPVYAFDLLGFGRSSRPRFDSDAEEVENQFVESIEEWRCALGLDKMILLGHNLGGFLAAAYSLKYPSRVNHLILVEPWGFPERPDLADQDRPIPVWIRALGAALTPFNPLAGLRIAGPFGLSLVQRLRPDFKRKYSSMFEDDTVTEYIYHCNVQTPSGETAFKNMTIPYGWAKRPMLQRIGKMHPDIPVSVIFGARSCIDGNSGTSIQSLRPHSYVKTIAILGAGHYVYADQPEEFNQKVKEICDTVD
rCAG RNA binder: molecules binding r(CAG) RNA repeats | actives 1.3% (n = 370,000) | r(CAG) RNA repeat, TO-PRO-1 dye displacement fluorescence | inhibition, % at 3 µM;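 active = inhibition above the plate cutoff, the mean of all test compounds on that plate plus 3 SD, cut at about 35% in these data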;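 also: 0% = DMSO alone and 100% = 100 µM mitoxantrone as full dye displacement; higher means more dye released from RNA so lower well fluorescence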
rCAG binder conf: r(CAG) RNA repeat binding, confirmation. actives 70% (n = 4,300). AID 652065. inhibition, % at 3 µM. TO-PRO-1 dye displacement fluorescence. shares compounds with rCAG RNA binder;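 active = inhibition above a per-plate cutoff, the mean inhibition of sample wells plus 3 SD, cut at about 35% in these data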;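 also: loss of TO-PRO-1 fluorescence as compound displaces dye from 1x1 AA loop RNA; 0% = DMSO only wells and 100% = 100 µM mitoxantrone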
DNA CAG counter: DNA CAG dye complex inhibition counter-screen. actives 94% (n = 4,300). d(CAG) DNA oligo TO-PRO-1 dye displacement, fluorescence. AID 652068. shares compounds with rCAG RNA binder. inhibition, % at 3 µM;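 active = inhibition above its plate's cutoff, the mean test-well inhibition plus 3 SD, cut at about 4.8% in these data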;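 also: 0% = DNA dye mix with DMSO and 100% = 100 µM mitoxantrone; hits displace the dye from DNA and so lower well fluorescence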
dCAG dye DR: counter-screen for rCAG binders: inhibitors of DNA CAG TO-PRO-1 complex. shares compounds with rCAG RNA binder. DNA CAG/GTC duplex TO-PRO-1 dye displacement fluorescence. IC50, µM. actives 20% (n = 250); in the data active = IC50 below about 10 µM
* marks the source's active call; other numbers are inactive results; i = inactive; . = no result given.

SMILES	HCV core dimer	NadD block	ABHD5-PLIN5 inh	rCAG RNA binder	rCAG binder conf	DNA CAG counter	others
Cc1ccc(S(=O)(=O)C(C#N)c2nc3ccccc3nc2N2CCC(C)CC2)cc1 (configuration not stated)	.	1	-2	-1	.	.
O=C(O)c1cc(-c2c[nH]c3ccccc23)nc2ccc3ccccc3c12	8	2	-1	52*	45*	11*
CCOC(=O)N1CCC(=NNC(=O)c2cc3ccccc3cc2O)CC1	-2	5	-7	37*	15	11*
CC(=O)c1cccc(NC(=O)Nc2cccs2)c1	-5	4	-11	8	.	.
O=C1CC(O)C(Cc2ccccc2)N1 (configuration not stated)	.	.	.	2	.	.
Nc1nc2ncccc2cc1C(=O)NC1CCCCC1	.	2	-10	3	.	.
CCCc1cc(=O)[nH]c(SCC(=O)Nc2cc(S(=O)(=O)N3CCCCC3)ccc2Cl)n1	.	14	-13	41*	35*	11*
Cc1ccc(/C=C/C(=O)NCc2cccs2)cc1	-1	-6	3	0	.	.
O=C(CSc1nnc(SCc2ccccc2Cl)s1)N/N=C/c1ccc(C(=O)O)cc1	1	4	5	49*	60*	17*
Cc1cc(NS(=O)(=O)c2ccc(NC(=O)CCCOc3ccc(Cl)cc3)cc2)no1	13	-1	2	50*	34	10*
Cc1ccc(Nc2nnc(SCC(=O)NC(Cc3c[nH]c4ccccc34)C(=O)O)s2)cc1 (configuration not stated)	6	12	-1	38*	28	8.6*
O=C(NC(NC(=S)Nc1ccccc1C(=O)O)C(Cl)(Cl)Cl)c1cccc([N+](=O)[O-])c1 (configuration not stated)	-3	-2	-6	56*	60*	24*
COc1ccc2[nH]c(=O)cc(C(=O)O)c2c1	8	15	9	8	.	.
CCN(C(=O)[C@H]1CC(=O)O[C@@H]1c1ccccc1)c1ccccc1	.	.	.	-2	.	.
Cc1ccc(S(=O)(=O)N2[C@@H](c3ccc(F)cc3)C(C(=O)O)=CC[C@H]2c2ccc(Cl)cc2)cc1	27	-1	-6	78*	69*	31*
C/C=C/c1cccc(-c2nc(C(=O)N3CCN(C)CC3)cc3c2[C@@H](CCO)N(C(=O)NC(C)C)C3)c1	.	-5	8	5	.	.
C/C(=N\NC(=O)c1ccc(Cl)c(S(=O)(=O)Nc2ccccc2Cl)c1)c1ccncc1	11	10	-1	51*	41*	11*
CCC[C@@H](/C=C/C(=O)OC(C)(C)C)Sc1ccc(OC)cc1	.	.	.	-1	.	.
CCc1ccc(OCC(=O)Nc2nnc(-c3ccco3)s2)cc1	-2	1	6	52*	3	0
O=C(Nc1ccccc1C(=O)O)c1cccc(NS(=O)(=O)c2ccc(Br)cc2)c1	12	-5	-2	81*	68*	26*
CCOc1ccc(N2C(=O)CC(Sc3nc(C)cc(C)n3)C2=O)cc1 (configuration not stated)	-4	-3	-2	-6	.	.
O=C(CCc1ccccc1)N[C@H]1[C@H](OCc2ccccc2)CCC[C@@]12C(=O)N(Cc1ccccc1)c1ccccc12	.	.	.	8	.	.
CCN(CC)C(=O)CC[C@H]1CC[C@]2(CCCN(S(=O)(=O)C3CCCCC3)C2)O1	.	.	.	-2	.	.
OC[C@@H](O)C(O)[C@@H](O)CO (some centres not stated)	.	2	1	3	.	.
COC(=O)c1sc(N2C(=O)C(O)=C(C(=O)c3ccc(C)o3)C2c2cccs2)nc1C (configuration not stated)	-17	7	10	48*	48*	17*
SMILES	HCV core dimer	NadD block	ABHD5-PLIN5 inh	rCAG RNA binder	rCAG binder conf	DNA CAG counter	others
CC(/C=N/NC(=O)Cn1cnc2c1c(=O)n(C)c(=O)n2C)=C\c1ccco1	-12	-12	7	1	.	.
CC(=O)Nc1ccc(S(=O)(=O)Nc2nc3ccccc3nc2Nc2cccc(S(N)(=O)=O)c2)cc1	3	-5	-3	52*	37*	7.6*
Cc1nn(-c2ccccc2)c(C)c1/C=N/NC(=O)c1ccccc1NS(=O)(=O)c1cccs1	17	15	-7	62*	60*	21*
CCCCc1c(-c2ccc(OC)cc2)ncn1CCc1ccccc1OC	.	1	-2	0	.	.
Cc1ccc(C(=O)Nc2ccccc2C(=O)O)cc1S(=O)(=O)NC1CCCCC1	-9	0	2	70*	61*	22*
COc1cc(/C=N/NC(=O)c2ccccc2NS(=O)(=O)c2cccs2)ccc1O	.	3	-6	43*	32	9.4*
C[C@@H]1CCCN1c1ccc2c(c1)O[C@@H]1CCN(C1)S2(=O)=O	.	.	.	4	.	.
O=C(OC12CCCN(C1)/C(=C/c1ccccc1)C2)c1cccc(F)c1 (configuration not stated)	.	.	.	-1	.	.
CCOc1cc(/C=C\c2nc(O)c([N+](=O)[O-])c(=O)[nH]2)ccc1OC(C)CC (configuration not stated)	15	-3	5	45*	46*	9.5*	dCAG dye DR=>30
CC(C)(c1ccccc1)c1ccc(OCc2ccc(C(=O)O)o2)cc1	.	1	2	39*	34	4
O=C(Nc1cc(Cl)ccc1Cl)c1cc(-c2ccco2)on1	24	6	8	11	.	.
CCCCCCCCN1C(=O)[C@H](CC(=O)N2CCN(C(=O)OCC)CC2)C[C@@]2(C(=O)OCC)CCCC=C12	.	0	8	2	.	.
CCOC(=O)CNC(=O)N(C)[C@H]1C[C@H]2c3[nH]c4c(-c5ccccc5)cccc4c3CCN2C(=O)[C@H]1[C@H](C)O	.	.	.	6	.	.
CSc1nnc(-c2ccccc2N=Cc2c(C)[nH]n(-c3ccc4ccccc4c3)c2=O)c(=O)[nH]1	10	29	-5	68*	71*	32*	dCAG dye DR=9.2*
COc1ccccc1/C=N/NC(=O)c1ccccc1NS(=O)(=O)c1ccc(C)cc1	14	-1	-1	39*	45*	14*
O=C(Nc1ccc(Nc2ccncc2)cc1)c1ccc([N+](=O)[O-])cc1	4	-4	3	8	.	.
O=C(O)c1ccc(CSc2nc(-c3ccccc3)cc(C(F)(F)F)n2)cc1	18	8	1	55*	56*	13*
